Results published in EPA's CvTdb concentration-time database.

What was measured:
human = experiment: amount in urine after dosing (umol); conditions: dosed: tert-amyl methyl ether, 38.4 ppm, inhalation, duration: 4 hr
Method in brief: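 Points were largely digitised from plot screenshots with WebPlotDigitizer or otherwise copied from tables, and they remain in the units each source reported. They come from published in vivo toxicokinetic studies and two structured collections. Sampling and analytical methods follow each source and were often not reported.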

rat [1] = experiment: amount in urine after dosing (umol); conditions: dosed: tert-amyl methyl ether, 38.4 ppm, inhalation, duration: 4 hr, F344 (Harlan Winkelmann)
rat [2] = conditions: dosed: benzo[a]pyrene, 10 umol/kg, oral, male, Wistar
rat [3] = conditions: dosed: benzo[a]pyrene, 50 umol/kg, dermal, duration: continuous, male, Wistar
rat [4] = conditions: dosed: benzo[a]pyrene, 10 umol/kg, dermal, duration: continuous, male, Wistar
rat [5] = conditions: dosed: benzo[a]pyrene, 20 umol/kg, dermal, duration: continuous, male, Wistar
rat [6] = conditions: dosed: benzo[a]pyrene, 50 umol/kg, oral, male, Wistar
rat [7] = conditions: dosed: benzo[a]pyrene, 20 umol/kg, oral, male, Wistar
rat [8] = experiment: concentration in blood after dosing; conditions: dosed: benzo(a)pyrene, 40 umol/kg, iv, male, Sprague Dawley
rat [9] = experiment: concentration in kidney after dosing; conditions: dosed: benzo(a)pyrene, 40 umol/kg, iv, male, Sprague Dawley
rat [10] = experiment: concentration in adipose after dosing; conditions: dosed: benzo(a)pyrene, 40 umol/kg, iv, male, Sprague Dawley
rat [11] = experiment: concentration in lung after dosing; conditions: dosed: benzo(a)pyrene, 40 umol/kg, iv, male, Sprague Dawley
rat [12] = experiment: concentration in feces after dosing; conditions: dosed: benzo(a)pyrene, 40 umol/kg, iv, male, Sprague Dawley
rat [13] = experiment: concentration in skin after dosing; conditions: dosed: benzo(a)pyrene, 40 umol/kg, iv, male, Sprague Dawley
rat [14] = experiment: concentration in liver after dosing; conditions: dosed: benzo(a)pyrene, 40 umol/kg, iv, male, Sprague Dawley
rat [15] = experiment: concentration in urine after dosing; conditions: dosed: benzo(a)pyrene, iv, male, Sprague Dawley

CCC(C)(O)C(=O)O (stereo not given) [2-hydroxy-2-methyl butyrate]
Conditions	amount in urine
human, 0.1093 h	54.7
human, 6.284 h	93.4
human, 12.15 h	100
human, 18.2 h	59.9
human, 24.12 h	39.1
human, 30.12 h	33.6
human, 36.29 h	57.8
human, 42.13 h	29.8
human, 48.22 h	51.6
rat [1], 5.978 h	0.204
rat [1], 12 h	0.29
rat [1], 18.07 h	0.213
rat [1], 24.08 h	0.0776
rat [1], 29.94 h	0.0345
rat [1], 36.02 h	0.092
rat [1], 42.04 h	0.103
rat [1], 48.11 h	0.0517

Oc1ccc2ccc3c4ccccc4cc4ccc1c2c43 [3-OH-benzo[a]pyrene]
Conditions	amount in urine after dosing [µg]
rat [2], 23.94 h	0.884
rat [2], 48.41 h	1.94
rat [2], 72.16 h	3.75
rat [2], 96.63 h	4.84
rat [2], 120.41 h	5.22
rat [2], 144.81 h	5.41
rat [3], 23.15 h	4.97
rat [3], 47.4 h	8.97
rat [3], 71.67 h	13.3
rat [3], 95.8 h	17.3
rat [3], 120.35 h	20
rat [3], 144.4 h	20.8
rat [4], 23.76 h	0.169
rat [4], 48.25 h	1.6
rat [4], 72.44 h	5.62
rat [4], 96.26 h	8.27
rat [4], 120.41 h	10.3
rat [4], 145.21 h	10.7
rat [5], 23.4 h	0.591
rat [5], 48.57 h	2.38
rat [5], 72.51 h	6.61
rat [5], 96.49 h	9.6
rat [5], 120.43 h	10.6
rat [5], 145.24 h	11
rat [6], 23.43 h	7.37
rat [6], 47.73 h	18.4
rat [6], 71.9 h	31.3
rat [6], 95.37 h	33.1
rat [6], 120.29 h	33.4
rat [6], 144.04 h	33.6
rat [7], 24.03 h	3.66
rat [7], 47.78 h	5.43
rat [7], 72.42 h	7.03
rat [7], 96.58 h	7.51
rat [7], 121.02 h	8.21
rat [7], 144.77 h	8.23

Oc1ccc2ccc3c4ccccc4cc4ccc1c2c43 [3-hydroxybenzo(a)pyrene]
Conditions	concentration in adipose, rat [10] [µmol/kg]	concentration in blood, rat [8] [µmol/kg]	concentration in feces, rat [12] [µmol/kg]	concentration in kidney, rat [9] [µmol/kg]	concentration in liver, rat [14] [µmol/kg]	concentration in lung, rat [11] [µmol/kg]	concentration in skin, rat [13] [µmol/kg]
2 h	0.0241	0.105	0.0001	0.195	0.49	0.023	0.385
4 h	0.0381	0.0863	0.0004	0.429	0.588	0.0236	0.232
8 h	0.0582	0.0912	0.0035	0.65	0.141	0.0176	0.135
16 h	0.0348	0.0388	0.471	0.583	0.0819	0.0153	0.103
24 h	0.033	0.0235	4.71	0.347	0.0528	0.0102	0.041
33 h	0.0322	0.0142	7.72	0.293	0.0505	0.0085	0.0215
48 h	0.0192	0.0084	8.75	0.0936	0.0149	0.0047	0.0148
72 h	0.0114	0.0047	12.9	0.0512	0.0096	0.0045	0.0073

concentration in urine, rat [15]
Conditions	2 h	4 h	4.5 h	8 h	16 h	24 h	33 h	48 h	72 h
0.01 mg/kg	–	–	0.000494 mg/kg	–	–	0.000582 mg/kg	–	6.8e-05 mg/kg	2.3e-05 mg/kg
0.05 mg/kg	–	–	0.0016 mg/kg	–	–	0.0025 mg/kg	–	0.000305 mg/kg	0.000115 mg/kg
40 umol/kg	0.0001 µmol/kg	0.0022 µmol/kg	–	0.0119 µmol/kg	0.0604 µmol/kg	0.068 µmol/kg	0.19 µmol/kg	0.149 µmol/kg	0.209 µmol/kg
